Experimental data as given in publication PMC9723933 (The Journal of Biological Chemistry, 2022).

Key:
F683L mutant strain [1] = conditions: original characterization; cited from earlier work
[2] = system: Pdr5 I685A, V1372A double mutant; assay: Whole-cell R6G transport against a concentration gradient; type: cell-based, yeast
Pdr5 F683L mutant = assay: Accumulation of R6G prior to glucose-mediated efflux; type: cell-based, yeast; conditions: 20 μM R6G, Hepes buffer, no glucose, 90 min
[3] = system: M1373T and A684S mutant strains; assay: Relative drug resistance; type: cell-based, yeast; conditions: n = 4
Pdr5 G1371A strain = Pdr5 G1371A strain (Saccharomyces cerevisiae, UniProt P33302, G1371A); assay: Whole-cell R6G transport against a concentration gradient; type: cell-based, yeast; conditions: median; 90 min, 30 °C, Hepes-glucose buffer
In short: (§1)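 Log-phase yeast grown in YPD at 30 °C, R-1 background with integrated PDR5 under its own promoter. 3 × 10^6 cells were incubated in 0.02 M Hepes with 1 mM glucose (pH 7.0) and 20 μM R6G at 30 °C for 90 min, then washed in cold glucose-free Hepes. Median retained fluorescence was read by flow cytometry from 10,000 cells, in arbitrary units; n ≥ 4.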

F683L mutant strain [4] = assay: Relative drug resistance; type: cell-based, yeast; conditions: n = 4
Pdr5 WT control strain = Pdr5 WT control strain (Saccharomyces cerevisiae, UniProt P33302); assay: Whole-cell R6G transport against a concentration gradient; type: cell-based, yeast; conditions: median; 90 min, 30 °C, Hepes-glucose buffer
In short: as §1

ΔPdr5 strain = assay: Whole-cell R6G transport against a concentration gradient; type: cell-based, yeast; conditions: median; 90 min, 30 °C, Hepes-glucose buffer
Pdr5 M1373A mutant = Pdr5 M1373A mutant (Saccharomyces cerevisiae, UniProt P33302, M1373A); assay: as above; type: cell-based, yeast; conditions: median; 90 min, 30 °C, Hepes-glucose buffer
Pdr5 F1369A mutant = Pdr5 F1369A mutant (Saccharomyces cerevisiae, UniProt P33302, F1369A); assay: as above; type: cell-based, yeast
V1372A mutant strain = type: cell-based, yeast; conditions: liquid YPD, 30 °C, n = 3
I685A mutant strain = type: cell-based, yeast; conditions: liquid YPD, 30 °C, n = 3
M1373A mutant strain = assay: Relative drug resistance in liquid YPD culture; type: cell-based, yeast; conditions: compared with ΔPdr5 control strain
Pdr5 V1372A = Pdr5 V1372A (Saccharomyces cerevisiae, UniProt P33302, V1372A); assay: biochemical; type: biochemical, yeast
[5] = biological target: Pdr5 V1372A, I685A double mutant (Saccharomyces cerevisiae, UniProt P33302, I685A/V1372A); assay: biochemical; set-up: species or system yeast
Pdr5 I685A = Pdr5 I685A (Saccharomyces cerevisiae, UniProt P33302, I685A); assay: biochemical; type: biochemical, yeast
Pdr5 G1371A = Pdr5 G1371A (Saccharomyces cerevisiae, UniProt P33302, G1371A); assay: Inhibition of Pdr5 ATPase activity in purified PM vesicles; type: biochemical, yeast; conditions: relative to WT
Pdr5 WT = Pdr5 WT (Saccharomyces cerevisiae, UniProt P33302); assay: as above; type: biochemical, yeast
Pdr5 WT, sequence (P33302 whole entry): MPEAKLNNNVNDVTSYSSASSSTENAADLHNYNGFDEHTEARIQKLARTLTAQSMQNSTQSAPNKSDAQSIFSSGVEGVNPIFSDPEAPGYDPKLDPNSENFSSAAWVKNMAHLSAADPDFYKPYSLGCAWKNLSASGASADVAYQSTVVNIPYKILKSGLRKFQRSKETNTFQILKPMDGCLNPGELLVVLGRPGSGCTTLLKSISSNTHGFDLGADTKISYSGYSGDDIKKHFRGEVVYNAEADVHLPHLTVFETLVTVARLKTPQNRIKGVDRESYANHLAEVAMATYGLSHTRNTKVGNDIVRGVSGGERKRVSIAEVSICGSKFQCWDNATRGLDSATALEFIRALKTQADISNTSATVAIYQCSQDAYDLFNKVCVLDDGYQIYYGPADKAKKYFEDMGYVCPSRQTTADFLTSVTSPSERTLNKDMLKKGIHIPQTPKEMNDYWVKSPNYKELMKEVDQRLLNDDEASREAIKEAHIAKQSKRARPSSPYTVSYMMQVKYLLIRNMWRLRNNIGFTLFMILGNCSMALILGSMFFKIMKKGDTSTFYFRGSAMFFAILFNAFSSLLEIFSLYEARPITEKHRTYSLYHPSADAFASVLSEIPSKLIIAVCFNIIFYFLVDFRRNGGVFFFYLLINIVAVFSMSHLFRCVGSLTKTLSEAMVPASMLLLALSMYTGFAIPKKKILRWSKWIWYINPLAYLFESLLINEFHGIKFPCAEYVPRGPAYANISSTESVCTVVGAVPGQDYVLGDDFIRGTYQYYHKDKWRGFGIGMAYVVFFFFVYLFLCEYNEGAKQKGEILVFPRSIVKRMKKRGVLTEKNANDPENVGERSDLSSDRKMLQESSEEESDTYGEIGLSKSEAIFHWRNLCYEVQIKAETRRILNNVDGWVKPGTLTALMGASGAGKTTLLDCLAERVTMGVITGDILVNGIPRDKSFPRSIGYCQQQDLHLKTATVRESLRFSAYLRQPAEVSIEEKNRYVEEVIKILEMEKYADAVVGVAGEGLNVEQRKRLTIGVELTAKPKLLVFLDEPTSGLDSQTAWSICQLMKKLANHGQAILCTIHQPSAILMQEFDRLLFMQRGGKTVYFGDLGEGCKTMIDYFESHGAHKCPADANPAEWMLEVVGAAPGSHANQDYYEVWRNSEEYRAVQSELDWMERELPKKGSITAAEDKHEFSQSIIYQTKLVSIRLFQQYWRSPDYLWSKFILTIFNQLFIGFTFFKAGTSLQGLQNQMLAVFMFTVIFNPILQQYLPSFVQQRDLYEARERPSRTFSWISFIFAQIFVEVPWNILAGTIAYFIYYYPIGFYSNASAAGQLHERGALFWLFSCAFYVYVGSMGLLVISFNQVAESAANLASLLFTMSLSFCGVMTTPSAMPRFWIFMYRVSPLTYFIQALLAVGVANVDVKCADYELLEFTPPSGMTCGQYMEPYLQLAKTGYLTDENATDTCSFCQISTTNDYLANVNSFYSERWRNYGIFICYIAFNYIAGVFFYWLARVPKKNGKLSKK

Pdr5 F1369A mutant, sequence (P33302 whole entry F1369A): as the sequence (P33302 whole entry) above, with F1369A counted along it
Pdr5 V1372A, sequence (P33302 whole entry V1372A): as the sequence (P33302 whole entry) above, with V1372A counted along it
Pdr5 I685A, sequence (P33302 whole entry I685A): as the sequence (P33302 whole entry) above, with I685A counted along it
Pdr5 M1373A mutant, sequence (P33302 whole entry M1373A): as the sequence (P33302 whole entry) above, with M1373A counted along it
Pdr5 V1372A, I685A double mutant, sequence (P33302 whole entry I685A/V1372A): as the sequence (P33302 whole entry) above, with I685A, V1372A counted along it
Pdr5 G1371A, sequence (P33302 whole entry G1371A): as the sequence (P33302 whole entry) above, with G1371A counted along it
Pdr5 G1371A strain, sequence (P33302 whole entry G1371A): as the sequence (P33302 whole entry) above, with G1371A counted along it
Pdr5 WT control strain, sequence (P33302 whole entry): as the sequence (P33302 whole entry) above

**Q.** Which results are given for `CC/N=c1\cc2oc3cc(NCC)c(C)cc3c(-c3ccccc3C(=O)OCC)c-2cc1C` [R6G, rhodamine 6G]?
**A.** Minimum inhibitory concentration of F683L mutant relative to WT value (F683L mutant strain [1]): one-eighth; Retained R6G in double mutant relative to WT strain [2]: twice; Fluorescence accumulated by F683L mutant relative to WT control (Pdr5 F683L mutant): about 3 ×; Sensitivity of M1373T and A684S mutants relative to WT [3]: indistinguishable from the WT; Retained R6G fluorescence, G1371A strain (Pdr5 G1371A strain): 3093 a.u.; Rank of F683L mutant sensitivity among the four drugs (F683L mutant strain [4]): most sensitive; Retained R6G fluorescence, WT control strain (Pdr5 WT control strain): 272.6 a.u.; Retained R6G fluorescence, ΔPdr5 strain (ΔPdr5 strain): 5001 a.u.; Retained R6G fluorescence, M1373A mutant (Pdr5 M1373A mutant): 4900 a.u.; Retained fluorescence of F1369A mutant relative to WT control (Pdr5 F1369A mutant; against R6G gradient): ~5 ×; Retained R6G fluorescence, F1369A mutant (Pdr5 F1369A mutant; median, 90 min, 30 °C, Hepes-glucose buffer): 1288 a.u.

**Q.** Which “Resistance of V1372A mutant relative to WT” value (V1372A mutant strain) does the source give for `C/C=C/C/C=C/CCC(=O)[C@H]1O[C@H]1C(N)=O` [cerulenin] here?
**A.** hyper-resistant

**Q.** What about the “Resistance of I685A mutant relative to WT” value (I685A mutant strain) of the same compound?
**A.** hypersensitive

**Q.** With `OC(Cn1cncn1)(Cn1cncn1)c1ccc(F)cc1F` [fluconazole] as the compound, how does the “Sensitivity of F683L mutant” value (F683L mutant strain [1]) read?
**A.** hypersensitive

**Q.** And the “Sensitivity of M1373T and A684S mutants relative to WT” value [3]?
**A.** quite hypersensitive

**Q.** Which “Sensitivity of M1373T and A684S mutants relative to WT” value [3] does the source give for `CC(=O)N1CCN(c2ccc(OCC3COC(Cn4ccnc4)(c4ccc(Cl)cc4Cl)O3)cc2)CC1` (stereo not shown) [ketoconazole] here?
**A.** quite hypersensitive

**Q.** What about the “Rank of F683L mutant sensitivity among the four drugs” value (F683L mutant strain [4]) of the same compound?
**A.** least sensitive

**Q.** For `CC/C(=C(\c1ccccc1)c1ccc(OCCN(C)C)cc1)c1ccccc1` [tamoxifen], which “Resistance of V1372A mutant relative to WT” value (V1372A mutant strain) is on record?
**A.** hyper-resistant

**Q.** What about the “Resistance of I685A mutant relative to WT” value (I685A mutant strain) of the same compound?
**A.** hypersensitive

**Q.** For `C[C@@H]1C[C@@H]([C@H](O)CC2CC(=O)NC(=O)C2)C(=O)[C@@H](C)C1` [cycloheximide], which “Sensitivity of F683L mutant” value (F683L mutant strain [1]) is on record?
**A.** hypersensitive

**Q.** What about the “Sensitivity of M1373T and A684S mutants relative to WT” value [3] of the same compound?
**A.** mildly hypersensitive

**Q.** What about the “Resistance of M1373A mutant” value (M1373A mutant strain) of the same compound?
**A.** phenotypically indistinguishable from the ΔPdr5 control strain

**Q.** And the “Resistance of V1372A mutant relative to WT” value (V1372A mutant strain)?
**A.** hypersensitive

**Q.** And the “Resistance of I685A mutant relative to WT” value (I685A mutant strain)?
**A.** mildly hyper-resistant

**Q.** For `CC(C)(C)C(=O)C(Oc1ccc(Cl)cc1)n1ccnc1` (stereo not shown) [climbazole], which “Resistance of M1373A mutant” value (M1373A mutant strain) is on record?
**A.** phenotypically indistinguishable from the ΔPdr5 control strain

**Q.** What about the “Resistance of V1372A mutant relative to WT” value (V1372A mutant strain) of the same compound?
**A.** hypersensitive

**Q.** And the “Resistance of I685A mutant relative to WT” value (I685A mutant strain)?
**A.** hypersensitive

**Q.** Which results are given for `c1ccc(-c2ccc(C(c3ccccc3)n3ccnc3)cc2)cc1` (stereo not shown) [bifonazole]?
**A.** IC50 (Pdr5 V1372A): 3.29 µM; IC50 of single mutant V1372A compared with WT (Pdr5 V1372A; ATPase inhibition, in words): not significantly different from the WT; IC50 [5]: 13 µM; IC50 (Pdr5 I685A): 2.58 µM; IC50 of single mutant I685A compared with WT (Pdr5 I685A; ATPase inhibition, in words): not significantly different from the WT; Sensitivity of G1371A ATPase to allosteric inhibition (Pdr5 G1371A): strikingly hypersensitive; IC50 (Pdr5 WT): 2.86 µM
